Laboratory results from ChEMBL document CHEMBL1158773, “Cinnamylphenols from Phyllodium pulchellum” (J Nat Prod, 2005).

Columns and labels:
[1] = system: KB; assay: Cytotoxicity against human KB cells by MTT assay; format: functional, cell-based
Summary of the method: (§1)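 HepG2 (hepatoma line HA22T) and KB (epidermoid carcinoma, CCRC 60017) cells seeded at (1-1.5) × 10^4/mL and incubated overnight at 37 °C in 5% CO₂. On day 3, MTT (5 mg/mL solution) was added for 4 h, then formazan was dissolved in DMSO and read spectrophotometrically.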

[2] = system: HepG2; assay: Cytotoxicity against human HepG2 cells by MTT assay; format: functional, cell-based; summary of the method: as §1

SMILES: COc1c(O)ccc(C=O)c1OC
- IC50 [1]: > 100 µM
- IC50 [2]: > 100 µM

SMILES: CC1(C)C=Cc2c(cc(O)c3c(=O)c(O)c(-c4ccc(O)cc4)oc23)O1 [CITRUSINOL]
- IC50 [1]: 42.3 µM
- IC50 [2]: 43.3 µM

SMILES: COc1c(O)ccc(/C=C\Cc2ccc(O)cc2)c1OC [PULCHELSTYRENE A]
- IC50 [1]: > 100 µM
- IC50 [2]: > 100 µM

SMILES: COc1cc(C/C=C\c2ccc(O)c(OC)c2OC)ccc1O [PULCHELSTYRENE B]
- IC50 [1]: 55.6 µM
- IC50 [2]: > 100 µM

SMILES: COc1cc(C/C=C/c2ccc(OC)c(O)c2OC)ccc1O [PULCHELSTYRENE C]
- IC50 [1]: 39.8 µM
- IC50 [2]: > 100 µM

SMILES: COc1cc2c(c(OC)c1O)C=CCC21C=CC(=O)C=C1 [PULCHELSTYRENE D]
- IC50 [1]: > 100 µM
- IC50 [2]: > 100 µM

SMILES: CC1(C)C=Cc2c(cc(O)c3c2O[C@H](c2ccc(O)cc2)[C@@H](O)C3=O)O1 [YUKOVANOL]
- IC50 [1]: > 100 µM
- IC50 [2]: > 100 µM
